Measured values: ChEMBL document CHEMBL3297695, “Sesquiterpenoids from Pittocaulon filare” (2014)

Assays:
Mus musculus [1] = assay: Antiinflammatory activity against CD1 mouse ear edema model assessed as reduction of TPA-induced ear edema measured per ear administered topically 10 mins prior to TPA challenge measured after 4 hrs; format: functional
In short: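 Male CD-1 mice (25−30 g), housed at 27 ± 1 °C on a 12/12 h light−dark cycle with food and water ad libitum. Compounds were applied topically to the ear in acetone−CH2Cl2 (1:1). Edema was induced by TPA and quantified as the weight of ear biopsies taken 4 h after sample application. The ID50 is expressed in μmol/ear. Data are mean ± SEM.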

Mus musculus [2] = assay: Antiinflammatory activity against TPA-induced CD1 mouse ear edema model assessed as neutrophil infiltration by measuring myeloperoxidase content at 1 umol/ear administered topically 10 mins prior to TPA challenge measured after 4 hrs relative to control; format: functional
In short: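 Male CD-1 mice (25−30 g), ear edema induced by TPA. Compounds were applied topically at 1 μmol/ear in acetone−CH2Cl2 (1:1). MPO activity, used as a marker of neutrophils, was measured in ear biopsies taken 4 h after application by an adapted Bradley/Suzuki method. Results are given as % MPO content, mean ± SEM, analysed by ANOVA with Dunnett test against control.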

SMILES | Activity (Mus musculus [1]) | ID50 (Mus musculus [1]) | Activity (Mus musculus [2])
C=C1[C@H]2[C@@H]([C@@H]([C@@H](C)OC(C)=O)C(=O)[C@H]2OC(=O)[C@@H](C)CC)[C@H]([C@@]2(C)CO2)[C@@H](OC(=O)[C@@H](C)CC)[C@H]1OC(=O)/C=C(\C)CC | Dose-dependent effect | 0.18 µmol | 19.05%
C=C1[C@@H]2CC(=O)[C@H]([C@@H](C)OC(C)=O)[C@H]2[C@H](C(C)C)[C@@H](OC(=O)[C@@H](C)CC)[C@H]1OC(=O)/C=C(\C)CC | Dose-dependent effect | 0.17 µmol | 12.67%
COc1ccc2c(c1)c(CC(=O)O)c(C)n2C(=O)c1ccc(Cl)cc1 [INDOMETHACIN] | – | 0.24 µmol | 8.83%
C=C1[C@H]2[C@@H](/C(=C/C)C(=O)[C@H]2OC(=O)[C@@H](C)CC)[C@H]([C@@]2(C)CO2)[C@@H](OC(=O)[C@@H](C)CC)[C@H]1OC(=O)/C=C(\C)CC | Dose-dependent effect | 0.55 µmol | 11.07%
